From PubChem
SENP8 block-1: SENP8 protease inhibitors, primary screen, biochemical, luminescence | Sentrin-specific protease 8 (Homo sapiens), Q96LD8 | purified SENP8, Z-RLRGG-aminoluciferin cleavage | inhibition, % at 10 µM | 330,000 tested, 1.2% active; in the data active means inhibition above about 50%
Platelet DG rel: inhibitors of platelet dense granule secretion, primary screen, cell-based, MLPCN, human platelets; human platelet-rich plasma, SFLLRN dense granule ATP release, luminescence; inhibition, %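 (compounds screened at 7.5 µM in platelet-rich plasma)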; 300,000 tested, 0.22% active; AID 1663, 2009;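 active means mean replicate score, as percent of positive control, at or above 50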
SENP8 block-2: human SENP8 protease inhibitors, primary screen, biochemical, fluorescence, Nedd8 protein substrate, uHTS; Sentrin-specific protease 8 (Homo sapiens), Q96LD8; recombinant SENP8; inhibition, % at 20 µM; 360,000 tested, 0.64% active; AID 602440, 2012; in the data active means inhibition mostly above about 40%, no sharp cut-off; inactive means mostly below about 27%
SENP7 block: SENP7 protease inhibitors, primary screen, biochemical, luminescence, uHTS; Sentrin-specific protease 7 (Homo sapiens), Q9BQF6; recombinant SENP7, Z-RLRGG-aminoluciferin luminescence, 40 min; inhibition, % at 5 µM; 330,000 tested, 1.5% active; AID 434973, 2010;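 active means inhibition above about 50% at the single test dose, limit read from the data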
Target sequence (Q9BQF6 706-1050 limits assumed): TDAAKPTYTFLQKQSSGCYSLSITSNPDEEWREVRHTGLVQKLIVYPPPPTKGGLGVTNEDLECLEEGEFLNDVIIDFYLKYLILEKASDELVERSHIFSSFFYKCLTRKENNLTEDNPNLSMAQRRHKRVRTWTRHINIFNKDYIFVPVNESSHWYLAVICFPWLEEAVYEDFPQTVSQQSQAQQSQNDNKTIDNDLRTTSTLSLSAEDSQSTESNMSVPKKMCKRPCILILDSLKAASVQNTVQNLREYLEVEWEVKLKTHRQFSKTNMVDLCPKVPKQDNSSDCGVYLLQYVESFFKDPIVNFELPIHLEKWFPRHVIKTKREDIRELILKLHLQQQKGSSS
SENP1 FRET inh: human SENP1 catalytic domain inhibitors, primary screen, biochemical, FRET, uHTS | Sentrin-specific protease 1 (Homo sapiens), Q9P0U3 | recombinant SENP1 catalytic domain, CyPet-SUMO1-YPet FRET cleavage | inhibition, % at 10 µM | 360,000 tested, 0.21% active | AID 624204, 2012;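 active means inhibition at least 30% at 10 µM, raw YFP signal under a set limit, fluorescence ratio 0.5 to 1.5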
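material = recombinant human SENP1 catalytic domain, His6-tagged | quantity = 20 pM enzyme | reagent = 25 nM SUMO1 FRET substrate | compound dosing = 10 µM single point, 0.5% DMSO | timing = 50 min enzyme reaction, room temperature, light-protected | detection = FRET, CFP and YFP emission | control set = no-enzyme low, enzyme-DMSO high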
SENP6 inh: SENP6 protease inhibitors, primary screen, biochemical, luminescence, uHTS | Sentrin-specific protease 6 (Homo sapiens), Q9GZR1 | 330,000 tested, 1.8% active | Recombinant SENP6 catalytic domain, aminoluciferin luminescence | inhibition, % at 10 µM;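 active means inhibition above about 50% at the single tested dose, limit read from the data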
SENP8 confirm: SENP8 protease inhibitors, retest, confirmation, biochemical, luminescence, single concentration; shares compounds with SENP7 block; Recombinant SENP8, Z-RLRGG-aminoluciferin luminescence, 60 min; inhibition, % at 12.5 µM; 6,200 tested, 40% active;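 active means mean inhibition across replicates above about 50%, limit read from the data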
SENP6 confirm: SENP6 protease inhibitors, confirmation, biochemical, luminescence, single concentration | shares compounds with SENP7 block | recombinant SENP6, Z-RLRGG-aminoluciferin luminescence | inhibition, % at 12.5 µM | 6,200 tested, 58% active | AID 488915, 2010
SENP7 confirm: SENP7 protease inhibitors, retest, confirmation, biochemical, luminescence, single concentration; inhibition, % at 12.5 µM; shares compounds with SENP7 block; AID 488917, 2010; recombinant SENP7, Z-RLRGG-aminoluciferin luminescence, 40 min; 6,200 tested, 69% active
Casp3 select: caspase-3 protease inhibitors, confirmation, selectivity assay for SENP inhibitor project, biochemical, single concentration. AID 488918, 2010. inhibition, % at 12.5 µM. 6,200 tested, 60% active. shares compounds with SENP7 block. purified caspase-3, Z-DEVD-aminoluciferin luminescence, 60 min;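 active means mean inhibition above about 50%, limit read from the data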
Target sequence (P42574 28-227 limits assumed): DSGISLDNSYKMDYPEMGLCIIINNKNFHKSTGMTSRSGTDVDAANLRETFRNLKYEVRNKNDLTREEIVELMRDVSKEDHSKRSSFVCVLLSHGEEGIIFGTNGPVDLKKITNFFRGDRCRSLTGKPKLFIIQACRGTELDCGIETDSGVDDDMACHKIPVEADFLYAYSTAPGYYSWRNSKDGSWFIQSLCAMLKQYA
SENP luc ctr: counter-screen for SENP inhibitors: luminescence interference; shares compounds with SENP7 block; inhibition, % at 12.5 µM; Pre-incubated SENP8/Z-RLRGG-aminoluciferin, luciferase luminescence interference; 6,200 tested, 39% active;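 active means mean inhibition above about 50% when retested at one dose, limit read from the data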
Of the large screens only hits and unclear results are named; the others gave an inactive call (follow-up assays come after a bar, where shown). The list is not random: actives were taken first. Their share in the collection is about 2.6%.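 How the source made its calls, unless noted: active means mean inhibition above about 50% in the one-dose retest (limit read from the data); inactive means the rest.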

CSCC[C@H](NC(=O)C1CCN(C(=O)[C@@H](N)Cc2ccccc2)CC1)C(=O)O	none (no result: Platelet DG rel)
c1ccc(-c2noc(-c3cccnc3)n2)nc1	SENP7 block 57 | SENP8 confirm 51 | SENP6 confirm inactive | SENP7 confirm 78 | Casp3 select 85 | SENP luc ctr 58
Nc1nc(-c2ccc(-c3ccccc3)cc2)cs1	SENP8 block-1 68, SENP7 block 73 | SENP8 confirm inactive | SENP6 confirm 82 | SENP7 confirm 97 | Casp3 select 55 | SENP luc ctr inactive
O=[N+]([O-])c1ccc(CSc2nc3ccccc3o2)cc1	SENP6 inh 52 | SENP8 confirm 53 | SENP6 confirm 54 | SENP7 confirm 66 | Casp3 select inactive | SENP luc ctr inactive
CCOc1ccc(NC(=O)c2ccc(CN3CCc4ccccc4C3)cc2)cc1	none
O=C(N/N=C/c1ccc(-c2ccccc2C(=O)O)o1)c1cccs1	SENP6 inh 51 | SENP8 confirm inactive | SENP6 confirm inactive | SENP7 confirm 64 | Casp3 select 73 | SENP luc ctr inactive
Nc1nn2cc(-c3ccccc3)nc2c2ccccc12	SENP8 block-1 56.4, SENP7 block 68.9 | SENP8 confirm 78.3 | SENP6 confirm 76.5 | SENP7 confirm 91.3 | Casp3 select 72.8 | SENP luc ctr 73.8
CN1CCN(C(=O)/C=C/c2ccc(Cl)c(Cl)c2)CC1	none
C=CCn1c(NC(=O)c2ccccc2Cl)c(C#N)c2nc3ccccc3nc21	SENP8 block-1 96.7, SENP6 inh 93.8 | SENP8 confirm inactive | SENP6 confirm 73.3 | SENP7 confirm 65.7 | Casp3 select inactive | SENP luc ctr inactive
O=C(O/N=C1/CCCc2occc21)c1ccc(Cl)cc1Cl	SENP8 block-1 55, SENP7 block 73, SENP6 inh 67 | SENP8 confirm inactive | SENP6 confirm inactive | SENP7 confirm inactive | Casp3 select 53 | SENP luc ctr inactive
O=C(C[C@H]1C[C@@H]2c3cc(NC(=O)Nc4ccccc4F)ccc3O[C@@H]2[C@H](CO)O1)NCc1ccccn1	none (no result: SENP8 block-1, Platelet DG rel, SENP7 block, SENP6 inh)
Cc1ccc(C2=NOC(=O)/C2=C\C=C\c2ccccc2)cc1	none (no result: SENP8 block-1, SENP7 block, SENP6 inh)
Cc1cccnc1Nc1nc(-c2ccc(F)cc2)cs1	SENP8 block-1 89, SENP7 block 93, SENP6 inh 92 | SENP8 confirm 89 | SENP6 confirm 93 | SENP7 confirm 101 | Casp3 select 74 | SENP luc ctr 53
CCC(C(=O)OC)(C(=O)OC)c1ccc([N+](=O)[O-])cc1	none
CC1(C(=O)NS(=O)(=O)Cc2ccccc2)CCN1C(=O)Cc1cc(F)ccc1F (stereo not given)	none (no result: SENP8 block-1, Platelet DG rel, SENP7 block, SENP6 inh)
Nc1ccc2c(c1)C(=NO)c1ccccc1-2	none (no result: SENP8 block-1, Platelet DG rel, SENP7 block, SENP6 inh)
COC(=O)C1=CN(Cc2ccc(OC)cc2)C=C(C(=O)OC)C1c1cccs1	none
O=C1NC(Cc2ccccc2)c2nc3ccc(F)cc3c(=O)n2-c2cc(Cl)ccc21 (stereo not given)	none (no result: Platelet DG rel, SENP8 block-2, SENP1 FRET inh)
CC(C)Oc1ccc(CN2CCC(n3nccc3NC(=O)CCc3ccccc3)CC2)cc1	none
COc1cc(OC)cc(C(=O)Nc2cccc3cccnc23)c1	none
O=[N+]([O-])c1ccccc1N/N=C\c1ccccc1Cl	SENP8 block-1 84, SENP7 block 97, SENP6 inh 91 | SENP8 confirm inactive | SENP6 confirm inactive | SENP7 confirm inactive | Casp3 select 56 | SENP luc ctr inactive
CCCCCCOc1ccc(C(=O)O)cc1C#N	SENP8 block-1 61, SENP6 inh 77 | SENP8 confirm 61 | SENP6 confirm 61 | SENP7 confirm 85 | Casp3 select 77 | SENP luc ctr 75
CC1CCCCC1NC(=O)C(Cc1ccccc1)NS(=O)(=O)c1cccs1 (stereo not given)	none
Cc1ccccc1-c1nnc(-c2ccccc2)o1	SENP8 block-1 83, SENP7 block 83, SENP6 inh 87 | SENP8 confirm 78 | SENP6 confirm 88 | SENP7 confirm 98 | Casp3 select 84 | SENP luc ctr 74
COc1ccc(-c2oc3c(c2C(=O)OCCCO)C(OCCCCCO)CCC3)cc1 (stereo not given)	none (no result: SENP8 block-1, Platelet DG rel, SENP7 block, SENP6 inh)
COc1ccc(N2CCN(C(=O)COC(=O)CNC(=O)c3ccc(C)cc3)CC2)cc1	none
COc1ccc(O)c(-c2cc(-c3cccc(Br)c3)n[nH]2)c1	SENP6 inh 59 | SENP8 confirm inactive | SENP6 confirm inactive | SENP7 confirm 69 | Casp3 select inactive | SENP luc ctr inactive
CCn1c(/C=C/c2c(C)n(CC)c3ccccc23)nc2ccccc2c1=O	none
CSc1ccccc1C(=O)Nc1ccc2c(c1)CCC2	SENP6 inh 52.4 | SENP8 confirm inactive | SENP6 confirm inactive | SENP7 confirm 77.0 | Casp3 select inactive | SENP luc ctr 54.5
O=C(Cc1ccccc1)c1ccc2c(c1)OCCO2	SENP8 block-1 71, SENP7 block 69, SENP6 inh 73 | SENP8 confirm 70 | SENP6 confirm 65 | SENP7 confirm 91 | Casp3 select 78 | SENP luc ctr 76
CCN(CC)c1ccc(NC(=S)NCC2CCCO2)cc1 (stereo not given)	none
O=C(Cc1cccc(NC(=O)C2CCN(C(=O)C3CCCC3)CC2)c1)Nc1cccc(C(=O)N2CCCCC2)c1	none (no result: SENP8 block-1, Platelet DG rel, SENP7 block, SENP6 inh)
